# In paper PMC9111543 (International Journal for Parasitology: Drugs and Drug …, 2022):
# Assay: Cytotoxicity assay on MRC-5 fibroblasts
# Format: cell-based
# Settings: human, MRC-5SV2 cells
# Procedure, shortened: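 MRC-5SV2 cells grown in MEM with L-glutamine, NaHCO3 and 5% hiFBS, seeded at 15,000 cells/well. Four-fold dilutions of test compound were added, with a highest in-test concentration of 64 μM. Cells were exposed for 72 h at 37 °C and 5% CO2, then incubated with resazurin for 4 h and read by fluorescence. CC50 was calculated from ≥2 independent experiments in duplicate.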
compound,measurement,value
CC[n+]1c(-c2ccccc2)c2cc(N/N=N/c3cccc(C(=N)N)c3)ccc2c2ccc(N)cc21 [isometamidium],CC50 at 72 h,22.7 µM
